Measured values as given in ChEMBL document CHEMBL3232886, “C-17 lactam-bearing limonoids from the twigs and leaves of Amoora tsangii” (J Nat Prod, 2014).
Activity calls are given as the source filed them. The rule behind the calls is not given here.

Experiments:
[1] = biological target: Nuclear factor NF-kappa-B complex (Homo sapiens) (UniProt Q00653+P19838+Q04206); experiment: Inhibition of NF-kappaB in human HepG2 cells assessed as inhibition of TNF-alpha-induced luciferase reporter gene expression at 10 uM preincubated for 1 hr followed by TNF-alpha stimulation measured after 4 hrs relative to control; assay type: cell-based
Sequence of Nuclear factor NF-kappa-B complex (Homo sapiens) (P19838 whole entry, looked up): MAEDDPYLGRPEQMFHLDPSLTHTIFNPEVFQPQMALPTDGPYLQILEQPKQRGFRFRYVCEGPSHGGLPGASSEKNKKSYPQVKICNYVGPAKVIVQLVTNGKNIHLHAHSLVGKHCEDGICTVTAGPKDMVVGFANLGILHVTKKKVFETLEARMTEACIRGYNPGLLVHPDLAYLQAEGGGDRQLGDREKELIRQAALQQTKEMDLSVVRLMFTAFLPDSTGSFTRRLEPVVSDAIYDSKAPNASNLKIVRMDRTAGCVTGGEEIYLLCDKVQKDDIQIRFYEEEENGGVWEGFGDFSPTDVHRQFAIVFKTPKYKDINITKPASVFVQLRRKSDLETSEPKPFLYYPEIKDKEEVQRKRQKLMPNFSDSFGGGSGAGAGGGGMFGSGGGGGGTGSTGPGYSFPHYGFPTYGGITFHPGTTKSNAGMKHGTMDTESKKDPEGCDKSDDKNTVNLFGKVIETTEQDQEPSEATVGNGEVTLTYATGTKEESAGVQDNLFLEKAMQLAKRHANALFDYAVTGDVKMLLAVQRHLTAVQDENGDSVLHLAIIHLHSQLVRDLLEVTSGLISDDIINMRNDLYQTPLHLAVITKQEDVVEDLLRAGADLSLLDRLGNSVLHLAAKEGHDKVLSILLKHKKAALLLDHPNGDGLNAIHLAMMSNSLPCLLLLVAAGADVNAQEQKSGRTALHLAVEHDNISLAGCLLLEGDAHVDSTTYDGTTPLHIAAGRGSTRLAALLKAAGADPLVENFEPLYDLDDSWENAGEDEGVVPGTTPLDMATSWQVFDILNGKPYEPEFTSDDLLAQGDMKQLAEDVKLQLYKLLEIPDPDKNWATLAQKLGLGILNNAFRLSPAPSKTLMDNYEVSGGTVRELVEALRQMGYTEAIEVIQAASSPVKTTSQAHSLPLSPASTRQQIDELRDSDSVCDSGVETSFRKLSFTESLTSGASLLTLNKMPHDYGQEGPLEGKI
Sequence of Nuclear factor NF-kappa-B complex (Homo sapiens) (Q00653 whole entry, looked up): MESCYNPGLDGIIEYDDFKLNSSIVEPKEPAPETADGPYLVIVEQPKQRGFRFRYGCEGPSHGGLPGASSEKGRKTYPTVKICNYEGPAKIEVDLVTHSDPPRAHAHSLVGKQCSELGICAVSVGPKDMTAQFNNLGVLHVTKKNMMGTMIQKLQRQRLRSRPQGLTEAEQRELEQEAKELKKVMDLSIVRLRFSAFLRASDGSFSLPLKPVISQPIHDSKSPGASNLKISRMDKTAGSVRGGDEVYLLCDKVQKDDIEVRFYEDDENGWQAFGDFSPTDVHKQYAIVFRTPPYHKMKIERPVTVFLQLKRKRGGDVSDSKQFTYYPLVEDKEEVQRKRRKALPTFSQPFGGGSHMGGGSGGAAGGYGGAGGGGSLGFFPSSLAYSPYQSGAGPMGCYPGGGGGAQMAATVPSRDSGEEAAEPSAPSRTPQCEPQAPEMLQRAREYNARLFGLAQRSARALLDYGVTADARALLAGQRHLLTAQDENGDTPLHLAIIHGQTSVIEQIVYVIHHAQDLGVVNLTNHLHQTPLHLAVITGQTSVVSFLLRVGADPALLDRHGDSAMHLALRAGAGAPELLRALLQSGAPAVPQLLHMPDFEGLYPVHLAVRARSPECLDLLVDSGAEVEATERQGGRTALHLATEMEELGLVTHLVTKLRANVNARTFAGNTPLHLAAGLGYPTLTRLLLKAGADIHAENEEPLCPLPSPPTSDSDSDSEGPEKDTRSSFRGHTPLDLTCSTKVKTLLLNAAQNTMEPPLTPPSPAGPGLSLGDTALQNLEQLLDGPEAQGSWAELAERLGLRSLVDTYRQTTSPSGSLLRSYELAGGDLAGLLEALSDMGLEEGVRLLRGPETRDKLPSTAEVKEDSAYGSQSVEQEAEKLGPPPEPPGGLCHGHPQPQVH
Sequence of Nuclear factor NF-kappa-B complex (Homo sapiens) (Q04206 whole entry, looked up): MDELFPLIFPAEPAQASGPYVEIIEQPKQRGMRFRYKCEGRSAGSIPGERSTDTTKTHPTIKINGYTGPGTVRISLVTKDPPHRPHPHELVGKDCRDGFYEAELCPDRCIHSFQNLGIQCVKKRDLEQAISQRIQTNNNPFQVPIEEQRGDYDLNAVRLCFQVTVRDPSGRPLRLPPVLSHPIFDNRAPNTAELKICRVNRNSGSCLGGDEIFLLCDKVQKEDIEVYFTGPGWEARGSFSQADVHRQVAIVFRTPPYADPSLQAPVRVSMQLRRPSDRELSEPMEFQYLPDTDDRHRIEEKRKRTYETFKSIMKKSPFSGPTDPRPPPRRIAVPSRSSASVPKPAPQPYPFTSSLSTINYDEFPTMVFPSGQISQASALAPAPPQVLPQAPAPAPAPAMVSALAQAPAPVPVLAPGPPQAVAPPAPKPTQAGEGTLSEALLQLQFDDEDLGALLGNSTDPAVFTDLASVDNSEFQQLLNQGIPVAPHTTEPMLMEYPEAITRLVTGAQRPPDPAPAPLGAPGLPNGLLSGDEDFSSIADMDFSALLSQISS
In short: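 HepG2 cells stably carrying an NF-κB-luciferase reporter, grown in DMEM with 10% FBS and penicillin/streptomycin at 37 °C, 5% CO2. Seeded overnight at 5 × 10^4 cells/well (24-well), preincubated 1 h with compound at 10 μM, then stimulated with TNFα (10 ng/mL) for 4 h. Luciferase activity read in cell lysates; mean ± SEM, n = 3.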

[2] = tested on: HepG2; experiment: Cytotoxicity against human HepG2 cells at 10 uM; assay type: cell-based; conditions: hepg2, 10 µM

**Q.** Which inhibition [1] does the source give for `C=C1[C@@H]([C@@]2(C)C=CC(=O)OC(C)(C)[C@@H]2CC(=O)OC)[C@@H](OC(C)=O)[C@H](OC(=O)c2ccccc2)[C@@]2(C)[C@H](C3=CCN(C)C3=O)C[C@H]3O[C@]132` here?
**A.** inactive

**Q.** And the Activity [2]?
**A.** Non-toxic

**Q.** With `C=C1[C@@H]([C@@]2(C)C=CC(=O)OC(C)(C)[C@@H]2CC(=O)OC)[C@@H](OC(C)=O)[C@H](OC(=O)C(C)CC)[C@@]2(C)[C@H](C3=CCNC3=O)C[C@H]3O[C@]132` (stereo not given in full) as the molecule, how does the inhibition [1] read?
**A.** inactive

**Q.** What about the Activity [2] of the same molecule?
**A.** Non-toxic

**Q.** What does the source list for `C=C1[C@@H]([C@@]2(C)C=CC(=O)OC(C)(C)[C@@H]2CC(=O)OC)[C@@H](OC(C)=O)[C@H](OC(=O)C(C)CC)[C@@]2(C)[C@H](C3=CC(=O)NC3)C[C@H]3O[C@]132` (stereo not given in full)?
**A.** inhibition [1]: 64%; Activity [2]: Non-toxic

**Q.** Which results are given for `C=C1[C@@H]([C@@]2(C)C=CC(=O)OC(C)(C)[C@@H]2CC(=O)OC)[C@@H](OC(C)=O)[C@H](OC(=O)c2ccccc2)[C@@]2(C)[C@H](C3=CC(=O)NC3)C[C@H]3O[C@]132` (relative stereo)?
**A.** inhibition [1]: inactive; Activity [2]: Non-toxic

**Q.** What does the source list for `C=C1[C@@H]([C@@]2(C)C=CC(=O)OC(C)(C)[C@@H]2CC(=O)OC)[C@@H](OC(C)=O)[C@H](OC(=O)c2ccccc2)[C@@]2(C)[C@H](C3=CCNC3=O)C[C@H]3O[C@]132` (relative stereo)?
**A.** inhibition [1]: inactive; Activity [2]: Non-toxic
